What was measured:
[1] = test system: Canis familiaris; assay: Conduction time from the atrium to His bundle was tested in dogs at a dose of 3.0 mg/kg through intravenous administration. (baseline value 73+/-3 ); assay type: functional, Canis lupus familiaris
[2] = test system: Canis familiaris; assay: Conduction time for ventricular refractory period of the second premature stimulus was tested in dogs at a dose of 3.0 mg/kg through intravenous administration. (baseline value- 123+/-4); assay type: functional, Canis lupus familiaris, Cardiac ventricle
[3] = test system: Canis familiaris; assay: Compound was tested in vivo in dogs at a dose of 1.0 mg/kg through intravenous route and time at which conduction block at the atrioventricular node prevented atrial pacing was recorded.(Base line value-0); assay type: functional, Canis lupus familiaris
Outline: (§1)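 Dogs with myocardial infarction were studied 3-9 days after infarction. They were reanesthetized with pentobarbital, ventilated, and electrodes were placed via thoracotomy; blood gases were monitored. Control ERPs and reproducible inducibility were set by programmed electrical stimulation, then cumulative iv doses were given. Agents were in glass-distilled water or NaOH-neutralized saline (pH 6.7-7.0). Animals were counted per category: NI, nonsustained, sustained, VF, or AV block preventing atrial pacing.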

[4] = test system: Canis familiaris; assay: Compound was tested in vivo in dogs at a dose of 3.0 mg/kg through intravenous route and time at which nonsustained ventricular arrhythmias were induced was recorded.(Base line value-1); assay type: functional, Canis lupus familiaris, Cardiac ventricle; conditions: in the assay text read “Base line value-0” for “Base line value-1”; outline: as §1
[5] = test system: Canis familiaris; assay: Compound was tested in vivo in dogs at a dose of 3.0 mg/kg through intravenous route and time at which ventricular fibrillation was induced was recorded.(Base line value-6); assay type: functional, Canis lupus familiaris, Cardiac ventricle; conditions: in the assay text read “Base line value-3” for “Base line value-6”; outline: as §1
[6] = test system: Canis familiaris; assay: Conduction time from the His bundle to the onset of ventricular depolarizations was tested in dogs at a dose of 10.0 mg/kg through intravenous administration. (baseline value- 17+/-1 ); assay type: functional, Canis lupus familiaris, Cardiac ventricle
[7] = test system: Canis familiaris; assay: Compound was tested in vivo in dogs at a dose of 3.0 mg/kg through intravenous route and number of animals in which ventricular arrhythmias were not inducible was recorded.(Base line value-5)
[8] = species: Oryctolagus cuniculus; assay: Tested for force of contraction measured in mg at a pacing rate of 2 Hz in vitro with rabbit heart tissue preparations.; assay type: functional
Outline: (§2)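 Isolated rabbit heart tissues, all from one heart, each its own baseline; 2 h equilibration, perfusate changed every 15 min, basal stimulation 2 Hz between measurements. Exposed to 10^-7, 10^-6 and 10^-5 M drug, 15 min each; values reported at 10^-5 M as percent change from baseline. Drug solutions prepared daily in glass-distilled water. Force and rate recorded on polygraph.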

[9] = test system: Canis familiaris; assay: Compound was tested in vivo in dogs at a dose of 10.0 mg/kg through intravenous route and time at which sustained ventricular arrhythmias were induced was recorded.(Base line value-2); assay type: functional, Canis lupus familiaris, Cardiac ventricle; outline: as §1
[10] = test system: Canis familiaris; assay: Conduction time from Q wave to T wave of lead II electrocardiogram was tested in dogs at a dose of 1.0 mg/kg through intravenous administration. (baseline value- 352+/-7); assay type: functional, Canis lupus familiaris
[11] = test system: Canis familiaris; assay: Conduction time for ventricular refractory period of the first premature stimulus was tested in dogs at a dose of 3.0 mg/kg through intravenous administration. (baseline value- 137+/-4); assay type: functional, Canis lupus familiaris, Cardiac ventricle
[12] = test system: Canis familiaris; assay: Compound was tested in vivo in dogs at a dose of 1.0 mg/kg through intravenous route and time at which ventricular fibrillation was induced was recorded.(Base line value-3); assay type: functional, Canis lupus familiaris, Cardiac ventricle; outline: as §1
[13] = test system: Canis familiaris; assay: Compound was tested in vivo in dogs at a dose of 10.0 mg/kg through intravenous route and time at which conduction block at the atrioventricular node prevented atrial pacing was recorded.(Base line value-0); assay type: functional, Canis lupus familiaris; outline: as §1
[14] = test system: Canis familiaris; assay: Conduction time for ventricular refractory period of the first premature stimulus was tested in dogs at a dose of 10.0 mg/kg through intravenous administration. (baseline value- 137+/-4); assay type: functional, Canis lupus familiaris, Cardiac ventricle
[15] = test system: Canis familiaris; assay: Compound was tested in vivo in dogs at a dose of 1.0 mg/kg through intravenous route and time at which ventricular arrhythmias were not indicible was recorded.(Base line value-5); assay type: functional, Canis lupus familiaris, Cardiac ventricle; outline: as §1
[16] = test system: Canis familiaris; assay: Compound was tested in vivo in dogs at a dose of 1.0 mg/kg through intravenous route and time at which nonsustained ventricular arrhythmias were induced was recorded.(Base line value-0); assay type: functional, Canis lupus familiaris, Cardiac ventricle; outline: as §1
[17] = test system: Canis familiaris; assay: Compound was tested in vivo in dogs at a dose of 3.0 mg/kg through intravenous route and time at which conduction block at the atrioventricular node prevented atrial pacing was recorded.(Base line value-0); assay type: functional, Canis lupus familiaris; outline: as §1
[18] = test system: Canis familiaris; assay: Conduction time for ventricular refractory period of the first premature stimulus was tested in dogs at a dose of 1.0 mg/kg through intravenous administration. (baseline value- 137+/-4); assay type: functional, Canis lupus familiaris, Cardiac ventricle
[19] = test system: Canis familiaris; assay: Conduction time from the His bundle to the onset of ventricular depolarizations was tested in dogs at a dose of 1.0 mg/kg through intravenous administration. (baseline value- 17+/-1 ); assay type: functional, Canis lupus familiaris, Cardiac ventricle
[20] = test system: Canis familiaris; assay: Compound was tested in vivo in dogs at a dose of 3.0 mg/kg through intravenous route and time at which sustained ventricular arrhythmias were induced was recorded.(Base line value-2); assay type: functional, Canis lupus familiaris, Cardiac ventricle; outline: as §1
[21] = test system: Canis familiaris; assay: Compound was tested in vivo in dogs at a dose of 10.0 mg/kg through intravenous route and time at which ventricular fibrillation was induced was recorded.(Base line value-6); assay type: functional, Canis lupus familiaris, Cardiac ventricle; conditions: in the assay text read “Base line value-3” for “Base line value-6”; outline: as §1
[22] = test system: Canis familiaris; assay: Conduction time from the atrium to His bundle was tested in dogs at a dose of 1.0 mg/kg through intravenous administration. (baseline value- 73+/-3 ); assay type: functional, Canis lupus familiaris
[23] = test system: Canis familiaris; assay: Conduction time from Q wave to T wave of lead II electrocardiogram was tested in dogs at a dose of 3.0 mg/kg through intravenous administration. (baseline value- 352+/-7); assay type: functional, Canis lupus familiaris
[24] = species: Oryctolagus cuniculus; assay: Tested for rate automaticity measured in beats per minute from unpaced right atria of rabbit heart.; assay type: functional; outline: as §2
[25] = species: Oryctolagus cuniculus; assay: Tested for effective refractory period measured at a pacing rate of 3 Hz in vitro with rabbit heart tissue preparations.; assay type: functional; design: unit: %; outline: as §2
[26] = test system: Canis familiaris; assay: Conduction time from the atrium to His bundle was tested in dogs at a dose of 10.0 mg/kg through intravenous administration. (baseline value- 73+/-3 ); assay type: functional, Canis lupus familiaris
[27] = test system: Canis familiaris; assay: Compound was tested in vivo in dogs at a dose of 10 mg/kg through intravenous route and time at which ventricular arrhythmias were not indicible was recorded.(Base line value-5); assay type: functional, Canis lupus familiaris, Cardiac ventricle; outline: as §1
[28] = test system: Canis familiaris; assay: Compound was tested in vivo in dogs at a dose of 1.0 mg/kg through intravenous route and time at which sustained ventricular arrhythmias were induced was recorded.(Base line value-2); assay type: functional, Canis lupus familiaris, Cardiac ventricle; outline: as §1
[29] = test system: Canis familiaris; assay: Conduction time for ventricular refractory period of the second premature stimulus was tested in dogs at a dose of 1.0 mg/kg through intravenous administration. (baseline value- 123+/-4); assay type: functional, Canis lupus familiaris, Cardiac ventricle
[30] = test system: Canis familiaris; assay: Compound was tested in vivo in dogs at a dose of 10.0 mg/kg through intravenous route and time at which nonsustained ventricular arrhythmias were induced was recorded.(Base line value-1); assay type: functional, Canis lupus familiaris, Cardiac ventricle; outline: as §1
[31] = species: Oryctolagus cuniculus; assay: Tested for conduction time measured at a pacing rate of 1 Hz in vitro with rabbit heart tissue preparations.; assay type: functional; outline: as §2
[32] = test system: Canis familiaris; assay: Conduction time from Q wave to T wave of lead II electrocardiogram was tested in dogs at a dose of 10 mg/kg through intravenous administration. (baseline value- 352+/-7); assay type: functional, Canis lupus familiaris
[33] = test system: Canis familiaris; assay: Conduction time from the His bundle to the onset of ventricular depolarizations was tested in dogs at a dose of 3.0 mg/kg through intravenous administration. (baseline value- 17+/-1 ); assay type: functional, Canis lupus familiaris, Cardiac ventricle
[34] = species: Oryctolagus cuniculus; assay: Tested for effective refractory period measured at a pacing rate of 1 Hz in vitro with rabbit heart tissue preparations.; assay type: functional; outline: as §2
[35] = test system: Canis familiaris; assay: Compound was tested in vivo in dogs at a dose of 0.3 mg/kg through intravenous route and time at which conduction block at the atrioventricular node prevented atrial pacing was recorded.(Base line value-0); assay type: functional, Canis lupus familiaris; outline: as §1
[36] = test system: Canis familiaris; assay: Conduction time for ventricular refractory period of the second premature stimulus was tested in dogs at a dose of 10 mg/kg through intravenous administration. (baseline value- 123+/-4); assay type: functional, Canis lupus familiaris, Cardiac ventricle
[37] = test system: Canis familiaris; assay: Compound was tested in vivo in dogs at a dose of 0.1 mg/kg through intravenous route and time at which conduction block at the atrioventricular node prevented atrial pacing was recorded.(Base line value-0); assay type: functional, Canis lupus familiaris; outline: as §1

**Q.** With CC(C)NCC(O)c1ccc(NS(C)(=O)=O)cc1.Cl (configuration not stated) [SOTALOL HYDROCHLORIDE] as the compound, how does the Time [1] read?
**A.** 90 ms

**Q.** And the Time [2]?
**A.** 138 ms

**Q.** And the Time [3]?
**A.** 0 animals

**Q.** What about the Time [4] of the same compound?
**A.** 2 animals

**Q.** What about the Time [5] of the same compound?
**A.** 0 animals

**Q.** What about the Time [6] of the same compound?
**A.** 42 ms

**Q.** What about the Number of animals not inducible [7] of the same compound?
**A.** 7 animals

**Q.** And the FOC [8]?
**A.** 6

**Q.** What about the Time [9] of the same compound?
**A.** 0 animals

**Q.** What about the Time [10] of the same compound?
**A.** 197 ms

**Q.** What about the Time [11] of the same compound?
**A.** 152 ms

**Q.** What about the Time [12] of the same compound?
**A.** 0 animals

**Q.** And the Time [13]?
**A.** 4 animals

**Q.** What about the Time [14] of the same compound?
**A.** 157 ms

**Q.** And the Time [15]?
**A.** 8 animals

**Q.** And the Time [16]?
**A.** 0 animals

**Q.** And the Time [17]?
**A.** 0 animals

**Q.** And the Time [18]?
**A.** 145 ms

**Q.** And the Time [19]?
**A.** 40 ms

**Q.** What about the Time [20] of the same compound?
**A.** 1 animals

**Q.** What about the Time [21] of the same compound?
**A.** 0 animals

**Q.** And the Time [22]?
**A.** 77 ms

**Q.** What about the Time [23] of the same compound?
**A.** 197 ms

**Q.** What about the Rate [24] of the same compound?
**A.** -10

**Q.** And the ERP3 [25]?
**A.** 4.9

**Q.** And the Time [26]?
**A.** 107 ms

**Q.** What about the Time [27] of the same compound?
**A.** 5 animals

**Q.** What about the Time [28] of the same compound?
**A.** 2 animals

**Q.** And the Time [29]?
**A.** 126 ms

**Q.** What about the Time [30] of the same compound?
**A.** 1 animals

**Q.** And the CT1 [31]?
**A.** -11.7

**Q.** And the Time [32]?
**A.** 181 ms

**Q.** And the Time [33]?
**A.** 39 ms

**Q.** And the ERP1 [34]?
**A.** 7.3

**Q.** What about the Time [35] of the same compound?
**A.** 0 animals

**Q.** And the Time [36]?
**A.** 141 ms

**Q.** What about the Time [37] of the same compound?
**A.** 0 animals

Reference: ChEMBL document CHEMBL1125736, “N-[(omega-amino-1-hydroxyalkyl)phenyl]methanesulfonamide derivatives with class III antiarrhythmic activity” (1991)
